# Assay results reported in ChEMBL document CHEMBL1921792, “Synthesis and anticonvulsant activity of trans- and cis-2-(2,6-dimethylphenoxy)-N-(2- or 4-hydroxycyclohexyl)acetamides and their amine analogs” (Bioorg Med Chem, 2011).
# Calls of active or inactive are those of the source.
# Assays:
# [1] = tested on: Mus musculus; experiment: Anticonvulsant activity in mouse assessed as protection against maximal electric shock-induced seizures at 30 mg/kg, ip after 0.5 hrs; type: functional, organism-based; design: dose 30 mg/kg
# In short: (§1)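 Phase I maximal electroshock screen in mice. Compound given ip as a suspension in 0.5% methylcellulose at 30, 100 or 300 mg/kg, tested at 30 min and 4 h. Small groups (1–8); result is number protected/number tested.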
# [2] = tested on: Mus musculus; experiment: Anticonvulsant activity in mouse assessed as protection against maximal electric shock-induced seizures at 30 mg/kg, ip after 4 hrs; type: functional, organism-based; design: dose 30 mg/kg; in short: as §1
# [3] = tested on: Mus musculus; experiment: Anticonvulsant activity against subcutaneous pentylenetetrazole-induced seizures in mouse at 30 mg/kg, ip after 0.5 hrs; type: functional, organism-based; design: dose 30 mg/kg
# In short: (§2)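 Phase I screen in mice. Compound given ip as a suspension in 0.5% methylcellulose, read at 30 min and 4 h. Pentylenetetrazole 85 mg/kg in 0.9% NaCl was injected sc into the posterior midline and animals watched ≥30 min. Protection meant no clonic spasm lasting ≥5 s. Groups of 1–8 animals; result is protected/tested.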
# [4] = tested on: Mus musculus; experiment: Anticonvulsant activity against subcutaneous pentylenetetrazole-induced seizures in mouse at 30 mg/kg, ip after 4 hrs; type: functional, organism-based; design: dose 30 mg/kg; in short: as §2
# [5] = tested on: Mus musculus; experiment: Anticonvulsant activity against subcutaneous pentylenetetrazole-induced seizures in mouse at 100 mg/kg, ip after 0.5 hrs; type: functional, organism-based; design: dose 100 mg/kg; in short: as §2
# [6] = tested on: Mus musculus; experiment: Anticonvulsant activity in mouse assessed as protection against maximal electric shock-induced seizures at 3 mg/kg, ip after 0.5 hrs; type: functional, organism-based; design: dose 3 mg/kg
# [7] = tested on: Mus musculus; experiment: Neurotoxicity in mouse assessed as inability to maintain equilibrium on rotarod at 30 mg/kg, ip after 0.5 hrs by rotarod test; type: toxicity, organism-based; design: dose 30 mg/kg, route intraperitoneal; conditions: in vivo
# In short: (§3)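 Drug given ip to mice as a suspension in 0.5% methylcellulose. At the stated time after dosing, each mouse was placed on a 1 inch knurled rod turning at 6 rpm. Neurotoxicity = inability to stay balanced at least 1 min in each of three trials. Scored as animals toxic/animals tested in small groups.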
# [8] = tested on: Mus musculus; experiment: Neurotoxicity in mouse assessed as inability to maintain equilibrium on rotarod at 100 mg/kg, ip after 0.5 hrs by rotarod test; type: toxicity, organism-based; design: dose 100 mg/kg, route intraperitoneal; conditions: in vivo; in short: as §3
# [9] = tested on: Mus musculus; experiment: Neurotoxicity in mouse assessed as inability to maintain equilibrium on rotarod at 300 mg/kg, ip after 0.5 hrs by rotarod test; type: toxicity, organism-based; design: dose 300 mg/kg, route intraperitoneal; conditions: in vivo; in short: as §3
# [10] = tested on: Mus musculus; experiment: Neurotoxicity in mouse assessed as inability to maintain equilibrium on rotarod at 3 mg/kg, ip after 0.5 hrs by rotarod test; type: toxicity, organism-based; design: dose 3 mg/kg, route intraperitoneal; conditions: in vivo
# [11] = tested on: Mus musculus; experiment: Neurotoxicity in mouse assessed as inability to maintain equilibrium on rotarod at 10 mg/kg, ip after 0.5 hrs by rotarod test; type: toxicity, organism-based; design: dose 10 mg/kg, route intraperitoneal; conditions: in vivo
# [12] = tested on: Mus musculus; experiment: Neurotoxicity in mouse assessed as inability to maintain equilibrium on rotarod at 30 mg/kg, ip after 4 hrs by rotarod test; type: toxicity, organism-based; design: dose 30 mg/kg, route intraperitoneal; conditions: in vivo; in short: as §3
# [13] = Neurotoxicity in ip dosed mouse assessed as inability to maintain equilibrium on rotarod by rotarod test; type: toxicity, organism-based; conditions: in vivo
# In short: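 Mice dosed ip with a suspension in 0.5% methylcellulose, then placed on a 1 inch knurled plastic rod rotating at 6 rpm. Toxicity = failure to keep equilibrium for at least 1 min in each of three trials.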
# [14] = Neurotoxicity in po dosed rat assessed as neurological deficit […]; type: toxicity, organism-based; conditions: in vivo
# In short: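 Rats dosed orally with a suspension in 0.5% methylcellulose. Neurological deficit judged by ataxia and loss of placing response and muscle tone.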
# [15] = tested on: Mus musculus; experiment: Anticonvulsant activity in ip dosed mouse assessed as protection against maximal electric shock-induced seizures; type: functional; conditions: Mus musculus, ip; read-out: ED50
# [16] = tested on: Rattus norvegicus; experiment: Anticonvulsant activity in po dosed rat assessed as protection against maximal electric shock-induced seizures; type: functional
# [17] = species: Mus musculus; experiment: Protective index, ratio of TD50 for neurotoxicity in mouse to ED50 for inhibition of maximal electroshock-induced seizures in mouse; type: functional
# [18] = species: Rattus norvegicus; experiment: Protective index, ratio of TD50 for neurotoxicity in rat to ED50 for inhibition of maximal electroshock-induced seizures in rat; type: functional
# [19] = tested on: Rattus norvegicus; experiment: Anticonvulsant activity in rat assessed as protection against maximal electric shock-induced seizures at 30 mg/kg, po after 4 hrs; type: functional, organism-based; design: dose 30 mg/kg
# In short: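 MES test in rats dosed orally at 30 mg/kg as a suspension in 0.5% methylcellulose, read at 0.25–4 h. Four rats per time point; result is protected/tested.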
# [20] = tested on: Rattus norvegicus; experiment: Neurotoxicity in rat assessed as neurological deficit at 30 mg/kg, po after 0.25 hrs […]; type: toxicity, organism-based; design: dose 30 mg/kg, route oral; conditions: in vivo
# In short: (§4)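 Rats given the compound, suspended in 0.5% methylcellulose, by the stated route and dose. Neurological deficit was recorded at the listed times as ataxia and loss of placing response and muscle tone. Reported as number of rats showing toxicity/number tested.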
# [21] = tested on: Rattus norvegicus; experiment: Neurotoxicity in rat assessed as neurological deficit at 30 mg/kg, po after 0.5 hrs […]; type: toxicity, organism-based; design: dose 30 mg/kg, route oral; conditions: in vivo; in short: as §4
# [22] = tested on: Rattus norvegicus; experiment: Neurotoxicity in rat assessed as neurological deficit at 30 mg/kg, po after 1 hr […]; type: toxicity, organism-based; design: dose 30 mg/kg, route oral; conditions: in vivo; in short: as §4
# [23] = tested on: Rattus norvegicus; experiment: Neurotoxicity in rat assessed as neurological deficit at 30 mg/kg, po after 2 hrs […]; type: toxicity, organism-based; design: dose 30 mg/kg, route oral; conditions: in vivo; in short: as §4
# [24] = tested on: Rattus norvegicus; experiment: Neurotoxicity in rat assessed as neurological deficit at 30 mg/kg, po after 4 hrs by rotarod test; type: toxicity, organism-based; design: dose 30 mg/kg, route oral; conditions: in vivo; in short: as §4
# [25] = tested on: Rattus norvegicus; experiment: Anticonvulsant activity in rat assessed as protection against maximal electric shock-induced seizures at 30 mg/kg, ip after 0.25 hrs; type: functional, organism-based; design: dose 30 mg/kg
# In short: (§5)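 Time-to-peak-effect assay: MES protection read at 0.25–4 h after dosing. Mice ip (60–130 mg/kg), rats po (15 or 30 mg/kg) or ip (30 mg/kg). Groups of 4–8; result is protected/tested.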
# [26] = tested on: Rattus norvegicus; experiment: Anticonvulsant activity in rat assessed as protection against maximal electric shock-induced seizures at 30 mg/kg, ip after 0.5 hrs; type: functional, organism-based; design: dose 30 mg/kg; in short: as §5
# [27] = tested on: Rattus norvegicus; experiment: Anticonvulsant activity in rat assessed as protection against maximal electric shock-induced seizures at 30 mg/kg, ip after 1 hr; type: functional, organism-based; design: dose 30 mg/kg; in short: as §5
# [28] = tested on: Rattus norvegicus; experiment: Anticonvulsant activity in rat assessed as protection against maximal electric shock-induced seizures at 30 mg/kg, ip after 2 hrs; type: functional, organism-based; design: dose 30 mg/kg; in short: as §5
# [29] = tested on: Rattus norvegicus; experiment: Anticonvulsant activity in rat assessed as protection against maximal electric shock-induced seizures at 30 mg/kg, ip after 4 hrs; type: functional, organism-based; design: dose 30 mg/kg; in short: as §5
# [30] = tested on: Rattus norvegicus; experiment: Neurotoxicity in rat assessed as neurological deficit at 30 mg/kg, ip after 1 hr; type: toxicity, organism-based; design: dose 30 mg/kg, route intraperitoneal; conditions: in vivo; in short: as §4
# [31] = tested on: Rattus norvegicus; experiment: Neurotoxicity in rat assessed as neurological deficit at 30 mg/kg, ip after 2 hrs; type: toxicity, organism-based; design: dose 30 mg/kg, route intraperitoneal; conditions: in vivo; in short: as §4
# [32] = tested on: Rattus norvegicus; experiment: Neurotoxicity in rat assessed as neurological deficit at 30 mg/kg, ip after 4 hrs; type: toxicity, organism-based; design: dose 30 mg/kg, route intraperitoneal; conditions: in vivo; in short: as §4
# [33] = tested on: Mus musculus; experiment: Anticonvulsant activity against […] in mouse assessed as increase in tonic threshold at 8 mg/kg, ip by threshold tonic extension test; type: functional, organism-based; design: dose 8 mg/kg
# In short: (§6)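 Threshold tonic extension test in mice. The compound was given ip, then pentylenetetrazol was infused until the first twitch and the first clonus. PTZ dose was calculated from the infusion speed. Mean of 8 animals ± S.E.M.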
# [34] = tested on: Mus musculus; experiment: Anticonvulsant activity against […] in mouse assessed as increase in tonic threshold at 28 mg/kg, ip by threshold tonic extension test; type: functional, organism-based; design: dose 28 mg/kg; in short: as §6
# [35] = tested on: Rattus norvegicus; experiment: Anticonvulsant activity in ip dosed rat assessed as time to show peak effect of protection against maximal electric shock-induced seizures; type: functional; in short: as §5
smiles,measurement,setting,value
Cc1cccc(C)c1OCCNC1CCCCC1O (racemic),Activity,[1],Active
same,Activity,[2],inactive
same,Activity,[3],inactive
same,Activity,[4],inactive
same,Activity,[5],inactive
same,Activity,[6],inactive
same,Activity,[7],Toxic
same,Activity,[8],Toxic
same,Activity,[9],Toxic
same,Activity,[10],Non-toxic
same,Activity,[11],Non-toxic
same,Activity,[12],Non-toxic
same,TD50,[13],28.4 mg/kg
same,TD50,[14],> 500 mg/kg
same,ED50,[15],7.73 mg/kg
same,ED50,[16],26.2 mg/kg
same,Ratio TD50/ED50,[17],3.9
same,Ratio TD50/ED50,[18],>19.06
same,Activity,[19],inactive
same,Activity,[20],Non-toxic
same,Activity,[21],Non-toxic
same,Activity,[22],Non-toxic
same,Activity,[23],Non-toxic
same,Activity,[24],Non-toxic
same,Activity,[25],Active
same,Activity,[26],Active
same,Activity,[27],Active
same,Activity,[28],inactive
same,Activity,[29],inactive
same,Activity,[30],Non-toxic
same,Activity,[31],Non-toxic
same,Activity,[32],Non-toxic
same,Activity,[33],inactive
same,Activity,[34],inactive
same,Time,[35],0.25 h
